Drawing on ChEMBL document CHEMBL1124846, “Synthesis, antiproliferative, and antiviral activity of certain 4-substituted and 4,5-disubstituted 7-[(1,3-dihydroxy-2-propoxy)methyl]pyrrolo[2,3-d]pyrimidines” (J Med Chem, 1990), this text covers IC50, IC90 and Activity for four compounds.

Assay [1] concerns Human alphaherpesvirus 1. Kind of assay: Inhibition of herpes simplex virus (HSV-1) in plaque reduction assay. The class given is functional, organism-based. The gist of the method: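 HSV-1 S-148 strain plaque reduction in BSC-1 monkey kidney monolayers, with about 100 PFU inoculum and compound dissolved in the overlay medium. IC50 came from linear regression of percent inhibition against log concentration, with a positive control in each set.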

In assay [2] the test system is Human alphaherpesvirus 1. Kind of assay: Inhibition of herpes simplex virus (HSV-1) in yield reduction assay. The format is functional, organism-based.
For assay [3], the system named is L1210. In words: In vitro inhibition of L1210 cell growth. The format is functional, Mus musculus. On the set-up: concentration or dose not given beside the values. The gist of the method:
(§1)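 Murine L1210 leukemia cells in static suspension culture in Fischer's medium with compound for 4 days. Growth rate is the ratio of control to treated population doubling time; where the rate changed, the final rate was used. IC50 is the concentration giving 50% of control growth rate; single-concentration value at 100 μM.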

A further assay deals with Neoplastic cell line. Kind of assay: Cytotoxic activity against KB cells. The format is cell-based. To be noted: Homo sapiens. The gist of the method: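 KB cells (human oral epidermoid carcinoma) grown in MEM(H) with 5% FBS. Compound effect on incorporation of radiolabelled precursors into DNA, RNA and protein was measured. IC50s came from linear regression of percent inhibition against log concentration, and the three IC50s were averaged.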

The nature of assay [4]: Cytotoxic activity against HFF cells. The format is cell-based. As to conditions: Homo sapiens. In outline: (§2)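 Cytotoxicity was scored visually in uninfected HFF or BSC-1 monolayers within the plaque-reduction assays. Drug-induced cytopathology was read at 35- and 60-fold magnification on a 0 to 4+ scale on the day plaques were stained and counted.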
In the next assay the test system is Human betaherpesvirus 5. In words: Inhibition of human cytomegalovirus (HCMV) in plaque reduction assay. The class given is functional, organism-based. The gist of the method:
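HCMV Towne strain (plaque-purified P0) plaque reduction in HFF monolayers in MEM(E) with 10% FBS. Inoculum held about 50 PFU, with compound dissolved in the overlay medium. IC50 came from linear regression of percent inhibition against log concentration, with ganciclovir or acyclovir positive controls in every set; two to five experiments.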
(Plaque reduction counts the foci of infection that form in a cell layer.)

Assay [5] has as its system L1210. Kind of assay: In vitro inhibition of L1210 cell growth to half of the control rate. The class given is functional, cell-based. To be noted: Mus musculus. In outline:
as §1

Assay [6] in a line: Cytotoxic activity against BSC cells. The format is cell-based. To be noted: Cercopithecidae. In outline: as §2

pIC50: −log10 of the molar value. Where “and” joins values, the source holds several entries; their conditions need not be identical. Equal entries are not always repeated.

Usually pIC50 stands for the negative decadic logarithm of the IC50, by convention in mol/L. The term IC90 denotes the concentration needed for an effect of 90%. Consider `OCC(CO)OCn1cc(Br)c2c(NO)ncnc21`, for which the pIC50 is 5.54 with Human alphaherpesvirus 1 [1]; 3.49 in the assay with Neoplastic cell line; less than 4.00 in assay [4]; 5.92 and 5.00 in the assay on Human betaherpesvirus 5; 5.43 with L1210 [5]. The same compound displayed an IC90 with Human alphaherpesvirus 1 [2] greater than 100 µM. In the assay with L1210 [3], this compound displayed an Activity of 0%.
`Nc1ncnc2c1c(Br)cn2[C@@H]1O[C@H](CO)[C@@H](O)[C@H]1O` showed an Activity with L1210 [3] of 9%. The pIC50 with Neoplastic cell line is 5.64; in the assay with Human betaherpesvirus 5 it was 5.47; in the assay with L1210 [5] it was 5.40.
Take `Nc1nc2c(ncn2COCCO)c(=O)[nH]1` [ACYCLOVIR]: the pIC50 with Human alphaherpesvirus 1 [1] was 5.40; in assay [6], less than 4.00; in the assay on Neoplastic cell line, less than 4.00; in the assay with Human betaherpesvirus 5, 4.20. In the assay on Human alphaherpesvirus 1 [2], this compound gave an IC90 of 7 µM.
In turn, `OCC(CO)OCn1ccc2cncnc21` came in with an Activity in the assay on L1210 [3] of 100%. The negative logarithm of the IC50 (pIC50) (in assay [4]; in the assay on Human betaherpesvirus 5 (Human betaherpesvirus 5)) was less than 4.00 throughout.
